This is an account of results in ChEMBL document CHEMBL3621177, “Modulation of the Interaction between a Peptide Ligand and a G Protein-Coupled Receptor by Halogen Atoms” (ACS Med Chem Lett, 2015).

The structures appear in SMILES notation.

Assay [1] is described as follows: Displacement of [3H]diprenorphine from zebrafish mu opioid receptor expressed in HEK293 cell membranes by radioligand displacement assay. Also noted: species or system Danio rerio. Put shortly:
(§1)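 Competition binding on membranes from stably transfected HEK293 cells expressing the zebrafish μ, δ1a or δ1b receptor. Cells were grown to 80% confluence, harvested and pelleted before membrane preparation. [3H]-diprenorphine served as radioligand. Nonspecific binding was defined with 10 μM naloxone. Data were fitted to a one-site displacement model.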

Assay [2] can be described thus: Displacement of [3H]diprenorphine from zebrafish delta1a opioid receptor expressed in HEK293 cell membranes by radioligand displacement assay. Further details: species or system Danio rerio. A digest of the protocol:
as §1
On the technique in general: Loss of bound radioactivity is the signal in a displacement assay; it reports binding, not function.

Assay [3] in a line: Displacement of [3H]diprenorphine from zebrafish delta1b opioid receptor expressed in HEK293 cell membranes by radioligand displacement assay. Also noted: species or system Danio rerio. Put shortly:
as §1

For assay [4], the species on record is Danio rerio. As to the kind of experiment: Selectivity index, ratio of Ki for zebrafish delta1a opioid receptor to Ki for zebrafish mu opioid receptor.

Usually Ki stands for the equilibrium dissociation constant of an inhibitor or competing ligand from its target. `NC(=O)[C@H](Cc1ccc(Br)cc1)NC(=O)[C@H](Cc1c[nH]c2ccccc12)NC(=O)[C@@H]1CCCN1C(=O)[C@@H](N)Cc1ccc(O)cc1`: the Ki was found to be 135 nM in assay [1], 1900 nM in assay [2] and 2680 nM in assay [3].

In the case of `CC(C)C[C@H](NC(=O)[C@H](Cc1ccc(Cl)cc1)NC(=O)CNC(=O)CNC(=O)[C@@H](N)Cc1ccc(O)cc1)C(=O)O`, the Ki worked out at 312 nM in assay [1], 44.5 nM in assay [2] and 40.6 nM in assay [3].

With `NC(=O)[C@H](Cc1ccc(I)cc1)NC(=O)[C@H](Cc1c[nH]c2ccccc12)NC(=O)[C@@H]1CCCN1C(=O)[C@@H](N)Cc1ccc(O)cc1`, the Ki in assay [1] was 294 nM; in assay [2] it was 1590 nM; in assay [3], 1960 nM.

As for `CC(C)C[C@H](NC(=O)[C@H](Cc1ccccc1Br)NC(=O)CNC(=O)CNC(=O)[C@@H](N)Cc1ccc(O)cc1)C(=O)O`, the results for the Ki in assay [1], in assay [2] and in assay [3] were 1430 nM, 24.2 nM and 32.3 nM, respectively.

As to `CC(C)C[C@H](NC(=O)[C@H](Cc1ccc(I)cc1)NC(=O)CNC(=O)CNC(=O)[C@@H](N)Cc1ccc(O)cc1)C(=O)O`, the figures for the Ki in assay [1], in assay [2] and in assay [3] were 540 nM, 44.6 nM and 52.9 nM, respectively.

Consider `CC(C)C[C@H](NC(=O)[C@H](Cc1ccc(F)cc1)NC(=O)CNC(=O)CNC(=O)[C@@H](N)Cc1ccc(O)cc1)C(=O)O`, for which the Ki in assay [1] was 210 nM; in assay [2], 11.7 nM; in assay [3], 10.6 nM.

With `NC(=O)[C@H](Cc1ccc(F)cc1)NC(=O)[C@H](Cc1c[nH]c2ccccc12)NC(=O)[C@@H]1CCCN1C(=O)[C@@H](N)Cc1ccc(O)cc1`, the figures for the Ki in assay [1], in assay [2] and in assay [3] were 51.6 nM, 5330 nM and 4800 nM, respectively.

For `CC(C)C[C@H](NC(=O)[C@H](Cc1ccccc1F)NC(=O)CNC(=O)CNC(=O)[C@@H](N)Cc1ccc(O)cc1)C(=O)O`, the Ki was 2230 nM in assay [1], 115 nM in assay [2] and 91.1 nM in assay [3].

Consider `NC(=O)[C@H](Cc1ccc(Cl)cc1)NC(=O)[C@H](Cc1c[nH]c2ccccc12)NC(=O)[C@@H]1CCCN1C(=O)[C@@H](N)Cc1ccc(O)cc1`, for which the Ki in assay [1] is 71.9 nM; in assay [2], 1700 nM; in assay [3], 2330 nM.

For the compound `CC(C)C[C@H](NC(=O)[C@H](Cc1ccccc1Cl)NC(=O)CNC(=O)CNC(=O)[C@@H](N)Cc1ccc(O)cc1)C(=O)O`, the Ki in assay [1] turned out to be 1210 nM; in assay [2] it was 42.8 nM; in assay [3] it was 57.2 nM.

On to `NC(=O)[C@H](Cc1ccccc1)NC(=O)[C@H](Cc1c[nH]c2ccccc12)NC(=O)[C@@H]1CCCN1C(=O)[C@@H](N)Cc1ccc(O)cc1` [ENDOMORPHIN-1], for which the values for the Ki in assay [1], in assay [2] and in assay [3] were 32.8 nM, 8470 nM and 6200 nM, respectively. Moreover, the Ratio Ki in assay [4] came to 258.

In the case of `CC(C)C[C@H](NC(=O)[C@H](Cc1ccccc1I)NC(=O)CNC(=O)CNC(=O)[C@@H](N)Cc1ccc(O)cc1)C(=O)O`, the figures for the Ki in assay [1], in assay [2] and in assay [3] were 401 nM, 15.5 nM and 28.5 nM, respectively.

Turning to `CC(C)C[C@H](NC(=O)[C@H](Cc1ccc(Br)cc1)NC(=O)CNC(=O)CNC(=O)[C@@H](N)Cc1ccc(O)cc1)C(=O)O`, the Ki in assay [1] stood at 287 nM; in assay [2] it was 34.1 nM; in assay [3], 27.6 nM.
